Measured values: ChEMBL document CHEMBL5321214, “Targeting the multifaceted neurotoxicity of Alzheimer's disease by tailored functionalisation of the curcumin scaffold” (Eur J Med Chem, 2023)
Calls of active or inactive are those of the source. The rule behind the calls is not given here.

What was measured:
Microglia [1] = assay: Antiinflammatory activity against Sprague-Dawley rat microglial cells assessed as inhibition of LPS-induced TNF-alpha production at 1 to 10 uM pretreated with compound for 1 hr followed by LPS stimulation for 24 hrs by ELISA; assay type: functional, cell-based; conditions: dose 1-10 µM, time 25.0 hrs
Procedure, shortened: (§1)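 Primary cortical rat microglia in DMSO (≤0.1%) or vehicle for 1 h, then 100 ng/mL LPS for 24 h. TNF-α and IL-1β in culture medium by ELISA against standard curves (pg/mL), expressed as % of LPS-stimulated cultures. Mean ± SEM of 3 independent experiments; one-way ANOVA, Holm-Sidak test.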

[2] = Effect on TNF-alpha release in Sprague-Dawley rat microglial cells at 10 uM by ELISA; assay type: toxicity, cell-based; conditions: microglia; procedure, shortened: as §1
Microglia [3] = assay: Cytotoxicity against Sprague-Dawley rat microglial cells assessed as decrease in cell viability at 20 uM incubated for 24 hrs by MTT assay; assay type: toxicity, cell-based
Procedure, shortened: (§2)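 Primary rat microglia, 6×10^4 cells/well, switched to serum-free medium 1 h before 24 h exposure (1–20 μM, DMSO ≤0.1%). MTT 0.18 mg/mL for 4 h at 37 °C, formazan dissolved in DMSO, absorbance 570 nm (reference 630 nm). Vehicle-treated cells = 100% viability.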

Microglia [4] = assay: Antiinflammatory activity against Sprague-Dawley rat microglial cells assessed as inhibition of LPS-induced IL-1 beta production at 1 to 10 uM pretreated with compound for 1 hr followed by LPS stimulation for 24 hrs by ELISA; assay type: functional, cell-based; conditions: dose 1-10 µM, time 25.0 hrs; procedure, shortened: as §1
[5] = Effect on IL-1 beta release in Sprague-Dawley rat microglial cells at 10 uM by ELISA; assay type: toxicity, cell-based; conditions: microglia; procedure, shortened: as §1
SH-SY5Y [6] = assay: Antioxidant activity in human SH-SY5Y cells assessed as increase in intracellular GSH level at 2.5 uM incubated for 24 hrs by […] fluorescence analysis; assay type: functional
Procedure, shortened: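 SH-SY5Y (2×10^4 cells/well) grown 24 h, then exposed to 2.5 μM for 24 h at 37 °C. Fluorescent probe added 30 min at 37 °C; read at ex 355/em 460 nm. GSH (μM) from a GSH standard curve. Mean ± SEM of three experiments; one-way ANOVA with Dunnett's test.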

Microglia [7] = assay: Antiinflammatory activity against Sprague-Dawley rat microglial cells assessed as downregulation of IL-1 beta mRNA expression at 10 uM pretreated with compound for 1 hr followed by LPS stimulation for 6 hrs by real-time PCR analysis; assay type: functional, cell-based; conditions: time 7.0 hrs
Procedure, shortened: (§3)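 Primary cortical microglia (postnatal day 1 rat pups, shaken off mixed glial cultures, ~97% Iba1-positive). Compound (DMSO ≤0.1%) for 1 h, then 100 ng/mL ultra-pure E. coli LPS for 6 h. QIAzol RNA extraction, SuperScript IV reverse transcription, real-time PCR. Mean ± SEM, n = 3 in triplicate; one-way ANOVA, Holm-Sidak test.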

Microglia [8] = assay: Cytotoxicity against Sprague-Dawley rat microglial cells assessed as effect on cell viability at 1 to 20 uM incubated for 24 hrs by MTT assay; assay type: toxicity, cell-based; conditions: dose 1-20 µM; procedure, shortened: as §2
SH-SY5Y [9] = assay: Antioxidant activity in human SH-SY5Y cells assessed as reduction in intracellular ROS formation at 2.5 uM incubated for 24 hrs followed by incubation with t-BuOOH for 30 mins by H2DCF-DA staining based fluorescence analysis; assay type: functional; conditions: time 24.5 hrs
Procedure, shortened: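 SH-SY5Y (2×10^4 cells/well) exposed to 2.5 μM for 24 h, loaded with H2DCF-DA 30 min at room temperature, probe removed, then challenged with 50 μM t-BuOOH 30 min at room temperature. Fluorescence ex 485/em 535 nm, expressed as % ROS increase. Three independent experiments; one-way ANOVA with Dunnett's test.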

[10] = Effect on TNF-alpha release in Sprague-Dawley rat microglial cells at 20 uM by ELISA; assay type: toxicity, cell-based; conditions: microglia; procedure, shortened: as §1
Microglia [11] = assay: Antiinflammatory activity against Sprague-Dawley rat microglial cells assessed as downregulation of TNF-alpha mRNA expression at 10 uM pretreated with compound for 1 hr followed by LPS stimulation for 6 hrs by real-time PCR analysis; assay type: functional, cell-based; conditions: time 7.0 hrs; procedure, shortened: as §3
SH-SY5Y [12] = assay: Cytotoxicity against human SH-SY5Y cells assessed as effect on cell viability at 1.25 to 40 uM incubated for 24 hrs by MTT assay; assay type: toxicity, cell-based; conditions: dose 1.25-40 µM
Procedure, shortened: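 SH-SY5Y, 2×10^4 cells/well, grown 24 h then exposed 24 h (1.25–40 μM) at 37 °C, 5% CO2. MTT 0.5 mg/mL in HBSS for 2 h, washed, formazan dissolved in isopropanol, read at 570 nm (reference 690 nm).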

[13] = Effect on IL-1 beta release in Sprague-Dawley rat microglial cells at 20 uM by ELISA; assay type: toxicity, cell-based; conditions: microglia; procedure, shortened: as §1
Microglia [14] = assay: Antiinflammatory activity against Sprague-Dawley rat microglial cells assessed as inhibition of LPS-induced TNF-alpha production at 1 to 20 uM pretreated with compound for 1 hr followed by LPS stimulation for 24 hrs by ELISA; assay type: functional, cell-based; conditions: dose 1-20 µM, time 25.0 hrs; procedure, shortened: as §1
Microglia [15] = assay: Antiinflammatory activity against Sprague-Dawley rat microglial cells assessed as downregulation of NLRP3 mRNA expression at 10 uM pretreated with compound for 1 hr followed by LPS stimulation for 6 hrs by real-time PCR analysis; assay type: functional, cell-based; conditions: time 7.0 hrs; procedure, shortened: as §3
Microglia [16] = assay: Antiinflammatory activity against Sprague-Dawley rat microglial cells assessed as inhibition of LPS-induced IL-1 beta production at 1 to 20 uM pretreated with compound for 1 hr followed by LPS stimulation for 24 hrs by ELISA; assay type: functional, cell-based; conditions: dose 1-20 µM, time 25.0 hrs; procedure, shortened: as §1
[17] = molecular target: Amyloid-beta precursor protein (Homo sapiens) (UniProt P05067); assay: Anti-oligomeric activity against Abeta42 (unknown origin) assessed as depletion of the formation of toxic HMW Abeta42 oligomers at 5 uM measured at day 7 from sample solubilization by capillary electrophoresis assay; conditions: time 7.0 day
Sequence of Amyloid-beta precursor protein (Homo sapiens) (P05067 whole entry): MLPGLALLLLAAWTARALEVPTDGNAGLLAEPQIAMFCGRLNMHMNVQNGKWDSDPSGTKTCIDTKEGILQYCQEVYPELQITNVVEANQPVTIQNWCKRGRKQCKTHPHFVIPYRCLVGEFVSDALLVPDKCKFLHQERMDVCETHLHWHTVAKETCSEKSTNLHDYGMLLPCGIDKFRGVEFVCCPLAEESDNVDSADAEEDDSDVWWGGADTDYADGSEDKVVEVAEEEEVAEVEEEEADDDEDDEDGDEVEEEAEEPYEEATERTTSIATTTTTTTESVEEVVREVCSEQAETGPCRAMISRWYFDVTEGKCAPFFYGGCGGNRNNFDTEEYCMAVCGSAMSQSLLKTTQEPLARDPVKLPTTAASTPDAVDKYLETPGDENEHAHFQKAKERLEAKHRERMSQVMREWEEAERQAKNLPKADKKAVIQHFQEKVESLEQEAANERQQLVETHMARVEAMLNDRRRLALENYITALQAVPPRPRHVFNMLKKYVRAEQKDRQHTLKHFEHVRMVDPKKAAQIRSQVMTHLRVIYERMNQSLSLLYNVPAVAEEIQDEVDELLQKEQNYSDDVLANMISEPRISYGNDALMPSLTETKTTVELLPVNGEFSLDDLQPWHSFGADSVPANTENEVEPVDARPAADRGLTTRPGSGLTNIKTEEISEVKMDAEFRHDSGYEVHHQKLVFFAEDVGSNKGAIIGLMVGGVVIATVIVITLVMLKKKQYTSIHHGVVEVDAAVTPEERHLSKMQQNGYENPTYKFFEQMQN
Procedure, shortened: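 Aβ42 stock diluted to 221 μM in 20 mM sodium phosphate pH 7.4 containing compound (ethanol stocks 1.53 mM). Capillary electrophoresis: BGE 80 mM sodium phosphate pH 7.4, 30 mbar × 3 s hydrodynamic injection, +12 kV, 25 °C, 200 nm detection. Oligomers assigned by effective mobility; HMW oligomer peak quantified semiquantitatively as normalised area %.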

[18] = molecular target: Keap1/Nrf2 (Homo sapiens) (UniProt Q16236+Q14145); assay: Activation of Keap1/Nrf2 in human SH-SY5Y cells assessed as Nrf2 nuclear translocation by measuring increase in nuclear to cytosolic Nrf2 ratio at 2.5 uM incubated for 3 hrs by western blot analysis; assay type: cell-based
Sequence of Keap1/Nrf2 (Homo sapiens) (Q14145 whole entry, looked up): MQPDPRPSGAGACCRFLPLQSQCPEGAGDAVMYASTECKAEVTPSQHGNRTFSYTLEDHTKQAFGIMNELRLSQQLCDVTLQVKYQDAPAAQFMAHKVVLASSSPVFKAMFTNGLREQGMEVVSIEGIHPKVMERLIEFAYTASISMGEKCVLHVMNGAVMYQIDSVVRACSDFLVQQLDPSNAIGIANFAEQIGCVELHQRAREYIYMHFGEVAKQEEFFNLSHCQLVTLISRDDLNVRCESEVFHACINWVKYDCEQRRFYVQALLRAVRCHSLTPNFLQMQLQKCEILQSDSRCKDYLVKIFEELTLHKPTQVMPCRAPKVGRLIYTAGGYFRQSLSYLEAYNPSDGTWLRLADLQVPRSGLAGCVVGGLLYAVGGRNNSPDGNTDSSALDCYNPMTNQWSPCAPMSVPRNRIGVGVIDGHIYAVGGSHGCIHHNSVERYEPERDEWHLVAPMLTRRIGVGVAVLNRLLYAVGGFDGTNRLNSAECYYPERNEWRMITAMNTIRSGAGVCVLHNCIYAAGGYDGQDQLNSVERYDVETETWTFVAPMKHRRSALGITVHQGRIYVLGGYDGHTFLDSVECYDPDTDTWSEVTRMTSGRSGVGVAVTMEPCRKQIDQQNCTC
Sequence of Keap1/Nrf2 (Homo sapiens) (Q16236 whole entry, looked up): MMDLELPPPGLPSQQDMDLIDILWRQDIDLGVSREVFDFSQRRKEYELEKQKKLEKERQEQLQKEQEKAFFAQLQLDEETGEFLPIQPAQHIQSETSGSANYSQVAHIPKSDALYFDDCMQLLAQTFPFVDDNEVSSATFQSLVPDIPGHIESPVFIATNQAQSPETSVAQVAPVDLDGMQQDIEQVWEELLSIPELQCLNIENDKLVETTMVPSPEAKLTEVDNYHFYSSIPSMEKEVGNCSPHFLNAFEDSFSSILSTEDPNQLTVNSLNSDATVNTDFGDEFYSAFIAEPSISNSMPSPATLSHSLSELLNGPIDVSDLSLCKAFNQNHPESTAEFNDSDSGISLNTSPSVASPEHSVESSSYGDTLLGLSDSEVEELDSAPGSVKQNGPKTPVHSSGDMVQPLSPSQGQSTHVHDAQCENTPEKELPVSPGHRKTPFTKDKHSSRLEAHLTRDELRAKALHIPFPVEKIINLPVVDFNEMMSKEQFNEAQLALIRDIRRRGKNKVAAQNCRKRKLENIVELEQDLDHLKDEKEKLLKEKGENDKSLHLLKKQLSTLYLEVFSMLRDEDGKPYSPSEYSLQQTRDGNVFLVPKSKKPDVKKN
Procedure, shortened: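 SH-SY5Y seeded 2×10^6 cells/dish, grown 24 h, then exposed 3 h at 37 °C, 5% CO2. Nuclear and cytosolic fractions immunoblotted for Nrf2, membranes stripped and reprobed for β-actin and lamin B1 as loading references. Mean ± SEM of three independent experiments; one-way ANOVA with Dunnett's test.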

| Structure (SMILES) | Activity (Microglia [1]) | Activity [2] | Activity (Microglia [3]) | Activity (Microglia [4]) | Activity [5] | Activity (SH-SY5Y [6]) | Activity (Microglia [7]) | Activity (Microglia [8]) | Activity (SH-SY5Y [9]) | Activity [10] | Activity (Microglia [11]) | Activity (SH-SY5Y [12]) | Activity [13] | Activity (Microglia [14]) | Activity (Microglia [15]) | Activity (Microglia [16]) | Activity [17] | Activity [18] |
| --- | --- | --- | --- | --- | --- | --- | --- | --- | --- | --- | --- | --- | --- | --- | --- | --- | --- | --- |
| COc1ccc(/C=C/C(=O)/C(CC(=O)OC(C)(C)C)=C(O)/C=C/c2ccc(OC)cc2)cc1 | Active | Non-Toxic | Toxic | Active | Non-Toxic | – | – | – | – | – | – | – | – | – | – | – | – | – |
| COc1ccc(/C=C/C(=O)/C=C(O)/C=C/c2ccc(OC)cc2)cc1 | – | – | – | – | – | inactive | inactive | Non-Toxic | inactive | Non-Toxic | inactive | Non-Toxic | Non-Toxic | inactive | inactive | inactive | inactive | inactive |
| COc1cc(/C=C/C(=O)CC(=O)/C=C/c2ccc(O)c(OC)c2)ccc1O [CURCUMIN] | Active | Non-Toxic | Toxic | Active | Non-Toxic | – | Active | – | – | – | Active | – | – | – | Active | – | Active | – |
